From PubChem BioAssay
Only some compounds are listed: those with a hit (about 29% of all), similar ones and a draw of the others.
Ecoli WT expand – blocks growth of wild type E. coli BW25113; 98,000 tested, 0.15% active; AID 710; growth inhibition, % at 100 µM; OD600 absorbance;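 active means growth inhibition above about 50% at one test dose, limit read from the data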;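 further: growth measured after 20 h incubation at 37 °C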
CYP2C9 inh – human CYP2C9 inhibition | P11712 | AID 777 | 96,000 tested, 20% active | inhibition, % at 5 µM | CYP2C9 Supersomes, luciferin-H conversion, luminescence;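 active means blocking of liver enzyme CYP2C9 beyond about 50% at 5 µM, limit read from the data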
Ecoli tolC – growth inhibitors of E. coli BW25113 tolC mutant; OD615; growth inhibition, % at 10 µM (by protocol); 65,000 tested, 2.2% active;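 active means growth inhibition at or above a cutoff equal to the mean over every tested compound plus 3 SD, cut at about 60% in these data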;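 further: growth measured after 20 h incubation at 37 °C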
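Test system: tolC-deleted E. coli BW25113; medium: LB with kanamycin 50 µg/mL; compound: single-point testing at 10 µM; incubation: 20 h compound exposure of bacteria at 37 °C; signal: OD at 615 nm; evaluation: growth inhibition in percent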
CYP2C19 inhib – blocks human cytochrome P450 2C19. CYP2C19 Supersomes, luciferin-H EGE luminescence, 30 min. inhibition, % at 5 µM. 96,000 tested, 21% active. AID 778;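 active means CYP2C19 inhibition above a set limit at 5 µM in the primary screen, cut at about 50% in these data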;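 further: plate controls were negative control wells for no effect and 2.5 mM tranylcypromine positive control for full effect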
Target sequence (P33261 whole entry, looked up): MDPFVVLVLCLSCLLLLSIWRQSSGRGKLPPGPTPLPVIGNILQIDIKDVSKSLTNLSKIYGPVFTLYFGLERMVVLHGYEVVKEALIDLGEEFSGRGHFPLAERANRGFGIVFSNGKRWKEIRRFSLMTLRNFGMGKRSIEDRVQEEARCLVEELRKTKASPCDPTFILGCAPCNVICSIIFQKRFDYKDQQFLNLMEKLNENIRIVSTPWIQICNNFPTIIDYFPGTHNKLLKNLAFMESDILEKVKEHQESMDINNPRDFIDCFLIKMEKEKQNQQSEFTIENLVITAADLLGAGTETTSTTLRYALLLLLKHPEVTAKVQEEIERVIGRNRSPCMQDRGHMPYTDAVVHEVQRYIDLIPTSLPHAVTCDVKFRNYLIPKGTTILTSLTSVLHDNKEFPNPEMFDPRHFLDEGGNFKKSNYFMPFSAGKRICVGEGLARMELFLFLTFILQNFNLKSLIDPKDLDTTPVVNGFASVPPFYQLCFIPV
CYP2C19 activ – increases human CYP2C19 enzyme activity; activation factor at 5 µM; P33261; 96,000 tested, under 10 active; recombinant CYP2C19, luciferin-H EGE luminescence; hits give high values; 0 = fully inhibited enzyme, 1 = untreated enzyme;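 active means activation factor of at least 2 at 5 µM in the primary screen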;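 further: 0 = wells with 2.5 mM tranylcypromine and 1 = vehicle-only wells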
CYP2C9 act – activators of human CYP2C9 | recombinant CYP2C9, luciferin-H conversion, luminescence; hits give high values; factor 1 = untreated enzyme, 0 = blocked | activation factor at 5 µM | 96,000 tested, 1.4% active | AID 1024;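 active means activation factor of 2 or more for CYP2C9 at a 5 µM dose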;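 further: 0 = sulfaphenazole-blocked wells and 1 = vehicle-only wells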
Active calls of the source: *; nt = not tested or not shown.

SMILES | Ecoli WT expand | CYP2C9 inh | Ecoli tolC | CYP2C19 inhib | CYP2C19 activ | CYP2C9 act
COc1ccc(C(=O)CSc2nnc(-c3ccccc3)o2)cc1 | -18 | -33 | 6 | 10 | 0.9 | 1.3
Cc1nn(Cc2c(Cl)cccc2Cl)c(C)c1NC(=O)c1sc2ccccc2c1Cl | 5 | 28 | nt | 35 | 0.7 | 0.7
CC(C)n1nnc2ccccc2c1=O | 0 | -17 | nt | 3 | 1 | 1.2
O=C1C=C(NCc2ccco2)CC(c2ccc(Cl)cc2)C1 (stereo unspecified) | -2 | 32 | 14 | 62* | 0.4 | 0.7
CCOC(=O)c1ccccc1NC(=O)COC(=O)C1=COCCO1 | -3 | 68* | 5 | 15 | 0.9 | 0.3
COC(=O)c1ccc(NC(=O)CSCC(=O)OCC(=O)c2ccc(Br)cc2)cc1 | -5 | 28 | nt | 20 | 0.8 | 0.7
COc1ccc(OC)c(-n2nnnc2SCC(=O)O)c1 | -1 | 22 | nt | 7 | 0.9 | 0.8
COc1nc(C)ccc1-c1noc(-c2ccccn2)n1 | -1 | 28 | 14 | 30 | 0.7 | 0.7
CCOc1cc(S(=O)(=O)N2CCN(Cc3ccccc3)CC2)ccc1Br | 1 | 41 | 64* | 97* | 0 | 0.6
COc1cc(C)nc(NC(=O)COc2ccc(Cl)cc2C)n1 | -4 | -3 | 16 | 34 | 0.7 | 1
O=C(Nc1cccc(O)c1)c1cc(S(=O)(=O)N2CCCC2)ccc1Cl | 1 | 82* | -15 | 46 | 0.5 | 0.2
CN(C)c1ccnc(NCc2ccccc2)c1C#N | nt | 39 | -6 | 67* | 0.3 | 0.6
Cc1c(/C=N/n2cnnc2)c2ccccc2n1C | -3 | 20 | -2 | 77* | 0.2 | 0.8
CC(C)Sc1nc2ccccc2n1CC(=O)NCc1ccc2c(c1)OCO2 | -5 | 10 | nt | 23 | 0.8 | 0.9
O=C(CN(c1ccc(F)cc1)S(=O)(=O)c1ccc2c(c1)OCCO2)Nc1ccccc1 | 2 | 65* | nt | 29 | 0.7 | 0.4
Cc1ccc2nc(SCC(=O)c3ccc4c(c3)OCO4)[nH]c2c1 | 2 | 69* | nt | 41 | 0.6 | 0.3
Cc1cccc(NC(=O)C2CCN(S(=O)(=O)c3cccc4cccnc34)CC2)n1 | 8 | -128 | 3 | 78* | 0.2 | 2.3*
COc1ccc(NC(=O)CN2CCN(C3c4ccccc4-c4ccccc43)CC2)c(OC)c1 | -14 | 97* | 27 | 88* | 0.1 | 0
Cc1ccc(NC(=S)NCc2ccc3c(c2)OCO3)c(C)c1 | 8 | 29 | nt | 90* | 0.1 | 0.7
COc1ccc(C2SCC(C(=O)NCc3ccc(F)cc3)N2C(C)=O)cc1 (stereo unspecified) | 1 | 19 | nt | 29 | 0.7 | 0.8
Cc1ccc2nc(C3CCN(C(=O)c4ccco4)CC3)[nH]c2c1 | -3 | 26 | -12 | 6 | 0.9 | 0.7
C=CCc1cc(C)cc(C)c1OCCn1cncn1 | nt | nt | 5 | nt | nt | nt
COc1ccccc1NC(=O)CN1CCC(n2nnc3cc(F)ccc32)CC1 | 3 | 18 | 28 | 97* | 0 | 0.8
c1ccc(-n2nnnc2NCCc2c[nH]c3ccccc23)cc1 | 6 | 81* | 30 | 98* | 0 | 0.2
Cc1cccc(/N=C/c2c(O)cc(C)oc2=O)n1 | -1 | -11 | -19 | -15 | 1.1 | 1.1
SMILES | Ecoli WT expand | CYP2C9 inh | Ecoli tolC | CYP2C19 inhib | CYP2C19 activ | CYP2C9 act
Cn1c(-c2ccccc2)cnc1SCC(=O)NCc1ccco1 | 4 | 29 | 3 | 26 | 0.7 | 0.7
Nc1ccc(Sc2cnn(-c3ccccc3)c(=O)c2Cl)cc1 | 8 | 91* | nt | 99* | 0 | 0.1
CCC(=O)N1CCc2cc(Br)cc(S(=O)(=O)N3CCN(c4ccccn4)CC3)c21 | nt | nt | 5 | nt | nt | nt
CC(/C=N/N1CCN(c2ccccc2)CC1)=C\c1ccccc1 | 1 | -8 | nt | 30 | 0.7 | 1.1
CCc1ccc(NC(=O)COn2nnc3ccc(S(=O)(=O)N(C)C)cc32)cc1 | 12 | 82* | nt | 82* | 0.2 | 0.2
CCOc1cc(C2c3c(oc4cc(C)c(Cl)cc4c3=O)C(=O)N2Cc2ccco2)ccc1O (stereo unspecified) | -10 | 14 | -30 | -5 | 1.1 | 0.9
CCOc1ccc(NC(=O)C2CCN(S(=O)(=O)c3c(C)n[nH]c3C)CC2)cc1 | -7 | 1 | -20 | -8 | 1.1 | 1
COc1ccc(-n2c(=O)cc(N3CC(C)OC(C)C3)[nH]c2=O)cc1 (stereo unspecified) | -16 | 6 | 5 | 6 | 0.9 | 0.9
COc1cc(OC)c(C#N)c(S(=O)(=O)Cc2ccccc2)c1 | -1 | -44 | nt | 96* | 0 | 1.4
COc1cc(NC(=O)c2ccccc2Cl)ccc1NC(=O)c1ccco1 | -1 | 12 | nt | 31 | 0.7 | 0.9
Cc1nn(Cc2ccc(Cl)c(Cl)c2)c(C)c1NC(=O)c1sc2ccccc2c1Cl | 2 | 87* | nt | 70* | 0.3 | 0.1
COc1cccc(-c2nnc3sc(-c4ccccn4)nn23)c1 | -8 | 27 | 11 | 63* | 0.4 | 0.7
O=C(COc1ccc(S(=O)(=O)N2CCCCC2)cc1)N1CCCCCC1 | 0 | 2 | 3 | -6 | 1.1 | 1
CC(OCC(O)CN(C)CCOc1ccccc1)c1ccc(Cl)cc1 (stereo unspecified) | 9 | 37 | 12 | 75* | 0.2 | 0.6
COc1cc(CNc2ccc(N3CCOCC3)c(C(=O)O)c2)ccc1OCC(N)=O | -11 | -11 | 2 | -13 | 1.1 | 1.1
O=C(Nc1cccnc1)c1cc2nc(C3CC3)cc(C(F)(F)F)n2n1 | 3 | 74* | 12 | 64* | 0.4 | 0.3
O=C(NCC(c1cccs1)N1CCOCC1)c1ccco1 (stereo unspecified) | 2 | 36 | nt | 44 | 0.6 | 0.6
CCOc1cccc(OCCCOc2ccccc2)c1 | -2 | 13 | nt | 3 | 1 | 0.9
CCOc1ccccc1-n1c(SCC(=O)Nc2nccs2)nnc1-c1ccoc1C | 0 | 79* | 22 | 76* | 0.2 | 0.2
CC(=O)N1CCN(C2c3cccc4cccc(c34)C2NS(=O)(=O)c2ccccc2)CC1 (stereo unspecified) | -7 | 68* | -3 | 74* | 0.3 | 0.3
CNC(=O)C(Sc1nc(C)nc2c1oc1ccccc12)C(C)=O (stereo unspecified) | -5 | 61* | nt | 55* | 0.5 | 0.4
Clc1ccc(CSc2cc3c(nn2)-c2ccccc2CC3)cc1 | -37 | 8 | nt | 25 | 0.8 | 0.9
